Data as given in ChEMBL document CHEMBL5321266, “Discovery of a Series of Indane-Containing NBTIs with Activity against Multidrug-Resistant Gram-Negative Pathogens” (ACS Med Chem Lett, 2023).
≈ marks a conversion by molar mass, not a printed value.

Columns and labels:
DNA gyrase [1] = target: T1, DNA gyrase (Escherichia coli, UniProt P0AES4+P0AES6); test: Inhibition of Escherichia coli DNA gyrase ATPase activity incubated for 80 mins; format: protein-complex assay
Escherichia coli = test: Antibacterial activity against Escherichia coli ATCC 25922 incubated for 20 to 24 hrs by CLSI based broth microdilution method; format: functional; settings: time 20-24 hrs
Pseudomonas aeruginosa = test: Antibacterial activity against Pseudomonas aeruginosa ATCC 27853 incubated for 20 to 24 hrs by CLSI based broth microdilution method; format: functional; settings: time 20-24 hrs
[2] = target: Voltage-gated inwardly rectifying potassium channel KCNH2 (Homo sapiens, UniProt Q12809); test: Inhibition of human ERG expressed in CHO cells by automated path clamp method; format: toxicity, cell-based; settings: for inhibition (INH): human, cho
Outline: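 Patch-clamp electrophysiology on the hERG ion channel, recorded at 37 °C; the IC₅₀ was determined.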

Acinetobacter baumannii = test: Antibacterial activity against Acinetobacter baumannii ATCC 19606 incubated for 20 to 24 hrs by CLSI based broth microdilution method; format: functional; settings: time 20-24 hrs
Klebsiella pneumoniae = test: Antibacterial activity against Klebsiella pneumoniae ATCC BAA-1705 incubated for 20 to 24 hrs by CLSI based broth microdilution method; format: functional; settings: time 20-24 hrs
DNA gyrase [3] = target: T1, DNA gyrase; test: Inhibition of Escherichia coli DNA gyrase supercoiling activity using relaxed pBR322 DNA as substrate preincubated for 5 mins followed by enzyme addition and measured after 1 hr by agarose gel electrophoresis; format: protein-complex assay
[4] = target: DNA topoisomerase 2-alpha (Homo sapiens, UniProt P11388); test: Inhibition of human topoisomerase 2 alpha decatenation activity using kDNA as substrate preincubated for 5 mins followed by enzyme addition and measured after 1 hr by agarose gel electrophoresis
[5] = Inhibition of Escherichia coli topoisomerase 4 decatenation activity using kDNA as substrate preincubated for 5 mins followed by enzyme addition and measured after 1 hr by agarose gel electrophoresis method

Chain of Voltage-gated inwardly rectifying potassium channel KCNH2 (Q12809 whole entry): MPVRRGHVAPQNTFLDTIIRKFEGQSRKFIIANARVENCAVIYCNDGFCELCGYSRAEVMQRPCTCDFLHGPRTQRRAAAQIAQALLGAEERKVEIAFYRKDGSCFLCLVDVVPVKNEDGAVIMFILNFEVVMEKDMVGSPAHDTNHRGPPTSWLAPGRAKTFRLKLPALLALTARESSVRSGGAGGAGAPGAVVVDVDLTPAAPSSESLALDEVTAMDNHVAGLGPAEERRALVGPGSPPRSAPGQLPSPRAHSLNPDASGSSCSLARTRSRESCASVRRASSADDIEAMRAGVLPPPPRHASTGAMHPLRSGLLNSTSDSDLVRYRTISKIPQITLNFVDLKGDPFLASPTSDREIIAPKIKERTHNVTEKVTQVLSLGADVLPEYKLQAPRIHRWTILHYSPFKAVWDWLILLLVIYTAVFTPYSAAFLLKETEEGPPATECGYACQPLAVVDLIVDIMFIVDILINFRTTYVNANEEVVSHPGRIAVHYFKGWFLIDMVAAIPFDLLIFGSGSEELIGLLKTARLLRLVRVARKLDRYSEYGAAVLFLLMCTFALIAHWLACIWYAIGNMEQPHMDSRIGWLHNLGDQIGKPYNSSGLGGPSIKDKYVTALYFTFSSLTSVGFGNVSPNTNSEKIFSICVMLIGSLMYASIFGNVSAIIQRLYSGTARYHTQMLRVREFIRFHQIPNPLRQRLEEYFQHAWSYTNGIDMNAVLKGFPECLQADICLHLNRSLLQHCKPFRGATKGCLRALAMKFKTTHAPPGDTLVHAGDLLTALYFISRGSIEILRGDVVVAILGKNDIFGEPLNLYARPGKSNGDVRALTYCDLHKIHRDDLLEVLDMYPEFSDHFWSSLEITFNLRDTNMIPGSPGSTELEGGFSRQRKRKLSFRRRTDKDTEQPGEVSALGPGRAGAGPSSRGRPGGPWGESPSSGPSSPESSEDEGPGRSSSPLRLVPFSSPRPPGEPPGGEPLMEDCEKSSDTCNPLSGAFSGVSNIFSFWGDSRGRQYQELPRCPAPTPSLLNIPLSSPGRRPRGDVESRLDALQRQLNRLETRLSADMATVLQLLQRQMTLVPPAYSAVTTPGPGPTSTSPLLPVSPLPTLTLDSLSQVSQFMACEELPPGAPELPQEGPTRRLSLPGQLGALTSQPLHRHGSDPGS
Chain of DNA topoisomerase 2-alpha (P11388 whole entry): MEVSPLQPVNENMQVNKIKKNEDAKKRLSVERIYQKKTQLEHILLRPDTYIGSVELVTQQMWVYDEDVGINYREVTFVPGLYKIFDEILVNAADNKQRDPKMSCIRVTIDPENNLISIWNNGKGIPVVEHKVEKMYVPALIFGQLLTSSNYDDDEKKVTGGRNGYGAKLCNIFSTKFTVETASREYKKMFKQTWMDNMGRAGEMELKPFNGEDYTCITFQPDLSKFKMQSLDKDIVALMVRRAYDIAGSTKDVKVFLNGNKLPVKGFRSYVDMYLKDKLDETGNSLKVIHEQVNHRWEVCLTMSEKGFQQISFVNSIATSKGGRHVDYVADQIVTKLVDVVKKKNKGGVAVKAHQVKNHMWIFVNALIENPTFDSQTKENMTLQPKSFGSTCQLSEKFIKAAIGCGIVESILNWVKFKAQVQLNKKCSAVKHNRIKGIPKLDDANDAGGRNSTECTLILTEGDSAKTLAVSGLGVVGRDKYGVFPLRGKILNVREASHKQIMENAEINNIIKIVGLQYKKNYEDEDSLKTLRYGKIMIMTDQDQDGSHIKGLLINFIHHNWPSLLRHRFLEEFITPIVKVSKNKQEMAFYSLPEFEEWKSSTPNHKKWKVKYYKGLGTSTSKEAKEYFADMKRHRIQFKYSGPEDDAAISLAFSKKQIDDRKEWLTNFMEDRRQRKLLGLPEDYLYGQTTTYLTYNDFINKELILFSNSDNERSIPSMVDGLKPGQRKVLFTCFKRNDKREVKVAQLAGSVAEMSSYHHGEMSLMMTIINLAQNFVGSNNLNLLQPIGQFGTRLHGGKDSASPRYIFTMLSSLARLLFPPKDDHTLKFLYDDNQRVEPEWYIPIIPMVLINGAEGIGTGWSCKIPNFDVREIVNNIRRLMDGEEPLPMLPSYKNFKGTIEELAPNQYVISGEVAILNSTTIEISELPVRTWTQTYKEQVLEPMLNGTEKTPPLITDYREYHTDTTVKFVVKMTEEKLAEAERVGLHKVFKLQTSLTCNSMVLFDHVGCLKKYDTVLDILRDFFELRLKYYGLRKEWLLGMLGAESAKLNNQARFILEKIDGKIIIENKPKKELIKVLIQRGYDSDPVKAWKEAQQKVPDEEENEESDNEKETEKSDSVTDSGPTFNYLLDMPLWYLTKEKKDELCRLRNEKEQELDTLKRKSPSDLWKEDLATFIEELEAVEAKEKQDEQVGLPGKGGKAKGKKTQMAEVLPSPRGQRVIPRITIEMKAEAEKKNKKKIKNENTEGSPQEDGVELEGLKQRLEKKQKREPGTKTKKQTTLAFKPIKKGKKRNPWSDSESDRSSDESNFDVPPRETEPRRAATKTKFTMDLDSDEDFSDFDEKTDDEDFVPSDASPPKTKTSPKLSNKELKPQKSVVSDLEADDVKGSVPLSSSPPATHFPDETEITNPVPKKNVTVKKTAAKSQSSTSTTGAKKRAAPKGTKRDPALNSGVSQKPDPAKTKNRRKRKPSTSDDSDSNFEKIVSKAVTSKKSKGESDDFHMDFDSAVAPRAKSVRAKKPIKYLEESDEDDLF

SMILES	IC50 (DNA gyrase [1]) [nM]	MIC (Escherichia coli) [µg/mL]	MIC (Pseudomonas aeruginosa) [µg/mL]	inhibition (INH) [2]	MIC (Acinetobacter baumannii) [µg/mL]	MIC (Klebsiella pneumoniae) [µg/mL]	IC50 (DNA gyrase [3]) [nM]	IC50 [4] [nM]	IC50 [2] [nM]	IC50 [5] [nM]
O=C1COc2ccc(N3CC(CCNCC4Cc5cccc(F)c5C4)OC3=O)nc2N1 (stereo not given)	100	0.5 (≈ 1.17 µM)	4 (≈ 9.38 µM)	Active	0.5 (≈ 1.17 µM)	4 (≈ 9.38 µM)				
O=C1COc2ccc(N3CC(CCNC4Cc5cccc(Cl)c5C4)OC3=O)nc2N1 (stereo not given)	290	2 (≈ 4.66 µM)	16 (≈ 37.3 µM)	Active	4 (≈ 9.33 µM)	16 (≈ 37.3 µM)				
O=C1COc2ccc(N3CC(CCCNC4Cc5ccc(F)cc5C4)OC3=O)nc2N1 (stereo not given)	160	1 (≈ 2.34 µM)	16 (≈ 37.5 µM)	Active	4 (≈ 9.38 µM)	8 (≈ 18.8 µM)				
O=C1COc2ccc(N3CC(CCNCC4Cc5cccc(Cl)c5C4)OC3=O)nc2N1 (stereo not given)	90	0.125 (≈ 0.282 µM)	2 (≈ 4.52 µM)	Active	0.125 (≈ 0.282 µM)	2 (≈ 4.52 µM)				
O=C1COc2ccc(N3CC(CCNCCC4Cc5cccc(Cl)c5C4)OC3=O)nc2N1 (stereo not given)	120	0.5 (≈ 1.09 µM)	4 (≈ 8.75 µM)	Active	1 (≈ 2.19 µM)	8 (≈ 17.5 µM)				
N#Cc1cccc2c1CC(CNCCC1CN(c3ccc4c(n3)NC(=O)CO4)C(=O)O1)C2 (stereo not given)	21	≤ 0.06	0.5 (≈ 1.15 µM)		0.125 (≈ 0.288 µM)	1 (≈ 2.31 µM)	100	> 100000	900	160
O=C1COc2ccc(N3CC(CCCNC4CCc5c(Cl)cccc54)OC3=O)nc2N1 (stereo not given)	190	2 (≈ 4.52 µM)	8 (≈ 18.1 µM)	Active	8 (≈ 18.1 µM)	16 (≈ 36.1 µM)				
O=C1COc2ccc(N3CC(CCNCC4Cc5ccccc5C4)OC3=O)nc2N1 (stereo not given)	180	1 (≈ 2.45 µM)	8 (≈ 19.6 µM)	Active	2 (≈ 4.9 µM)	8 (≈ 19.6 µM)				
O=C1COc2ccc(N3CC(CNCCC4Cc5cccc(Cl)c5C4)OC3=O)nc2N1 (stereo not given)	90	0.25 (≈ 0.564 µM)	1 (≈ 2.26 µM)	Active	0.25 (≈ 0.564 µM)	4 (≈ 9.03 µM)				
O=C1COc2ccc(N3CC(CCCNC4Cc5cccc(F)c5C4)OC3=O)nc2N1 (stereo not given)	120	0.5 (≈ 1.17 µM)	4 (≈ 9.38 µM)	Active	1 (≈ 2.34 µM)	4 (≈ 9.38 µM)				
O=C1COc2ccc(N3CC(CNC4Cc5cccc(Cl)c5C4)OC3=O)nc2N1 (stereo not given)	580	8 (≈ 19.3 µM)	> 64	Active	4 (≈ 9.64 µM)	> 64				
O=C1COc2ccc(N3CC(CCCNC4Cc5cccc(Cl)c5C4)OC3=O)nc2N1 (stereo not given)	72	0.25 (≈ 0.564 µM)	2 (≈ 4.52 µM)	Active	0.5 (≈ 1.13 µM)	2 (≈ 4.52 µM)				
O=C1COc2ccc(N3CC(CNCC4Cc5cccc(Cl)c5C4)OC3=O)nc2N1 (stereo not given)	230	0.5 (≈ 1.17 µM)	8 (≈ 18.7 µM)	Active	1 (≈ 2.33 µM)	32 (≈ 74.6 µM)				
O=C1COc2ccc(N3CC(CCCNC4Cc5ccccc5C4)OC3=O)nc2N1 (stereo not given)	270	2 (≈ 4.9 µM)	8 (≈ 19.6 µM)	Active	8 (≈ 19.6 µM)	16 (≈ 39.2 µM)				
O=C1COc2ccc(N3CC(CCCNC4Cc5ccc(Cl)cc5C4)OC3=O)nc2N1 (stereo not given)	250	2 (≈ 4.52 µM)	16 (≈ 36.1 µM)	Active	4 (≈ 9.03 µM)	8 (≈ 18.1 µM)				
O=c1cc(NCC2CN(CC3Cc4ccnc(Cl)c4C3)C2)c2cc(F)ccc2o1 (stereo not given)	160	2 (≈ 4.83 µM)	8 (≈ 19.3 µM)	Active	4 (≈ 9.66 µM)	32 (≈ 77.3 µM)				
N#Cc1cccc2c1CC(NCCCC1CN(c3ccc4c(n3)NC(=O)CO4)C(=O)O1)C2 (stereo not given)	57	0.25 (≈ 0.577 µM)	2 (≈ 4.61 µM)	Active	0.5 (≈ 1.15 µM)	2 (≈ 4.61 µM)				
